Paper PMC9444296 (Investigative Radiology, 2022)
“Also recorded” adds a separate entry of the source.

Columns and labels:
[1] = Plasma stability, dog plasma; assay type: in vitro ADME; details: 0.5 mM, 37°C, HPLC; for average remaining percentage of intact MT218: n = 2
Method in brief: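 Test compound at 0.5 mM was incubated in human, rat or dog plasma at 37°C for up to 48 h, with PBS as control. Samples were mixed with methanol, centrifuged, and the intact compound was quantified by analytical reversed-phase (C18) HPLC.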

[2] = Metabolic stability in cynomolgus monkey hepatocytes; assay type: in vitro ADME; details: 2 hours of incubation, LC-MS/MS
[3] = tested on: GABAA; test: SAFETYscan E/IC50 assay, GABAA; assay type: biochemical; details: concentration range 0.005 to 100 μM
Method in brief: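 Contract-laboratory in vitro panel of 78 targets, run in agonist and/or antagonist modes under provider SOPs over 0.005 to 100 μM. Panel formats included enzyme fragment complementation, FLIPR-based cellular assays, kinase binding and enzymatic assays.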

[4] = tested on: beagle dogs; test: Single and repeated dose toxicity and toxicokinetics in beagle dogs; assay type: in vivo, dog; details: for accumulation ratio AUC0–24h (D14)/AUC0–24h (D1) of Gd: 14 days
Method in brief: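 GLP study in beagle dogs aged 6–7 months (M 7.34–10.58 kg, F 6.50–9.87 kg). Dosing was a single IV 0.70 mmol/kg or daily IV 0.07, 0.21 or 0.70 mmol/kg/d for 2 weeks, with saline placebo and a 2-week recovery. Clinical observation, organ weights and macro/microscopic histopathology were done. Gd accumulation ratio was AUC0–24h(D14)/AUC0–24h(D1).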

**Q.** Which “average remaining percentage of intact MT218” value (“average remaining percentage” below) ([1]; 1 h) does the source give for ZD2-N3-Gd(HP-DO3A) [MT218] here?
**A.** Its value is 89.19%.

**Q.** And the “average remaining percentage” value ([1]; 3 h)?
**A.** The value was 71.45%.

**Q.** And the “average remaining percentage” value ([1]; 6 h)?
**A.** Its value is 47.81%.

**Q.** What about the “average remaining percentage” value ([1]; 28 h) of the same substance?
**A.** The value was 11.23%.

**Q.** What about the “average remaining percentage” value ([1]; 48 h) of the same substance?
**A.** The value was 5.38%.

**Q.** And the “enzymatic degradation half-life (t1/2)” value [1]?
**A.** The value was 5.85 h.

**Q.** What about the “remaining MT218” value [2] of the same substance?
**A.** Its value is 82.9%.

**Q.** What about the inhibition rate [3] of the same substance?
**A.** The inhibition rate was 24.25%.

**Q.** What about the NOAEL ([4]; dog, single dosing) of the same substance?
**A.** Its NOAEL is “not established”.

**Q.** What about the mortality or moribundity ([4]; dogs, any dose group, up to 0.70 mmol/kg/d) of the same substance?
**A.** The mortality or moribundity was “no mortality or morbidity; also recorded: No mortality or moribundity”.

**Q.** What about the “clinical observations (body weight, food consumption, temperature, ophthalmoscopy, hematology, coagulation, clinical chemistry, urinalysis)” value ([4]; dogs, any dose level) of the same substance?
**A.** The value was “No MT218-related changes”.

**Q.** What about the pathological findings ([4]; dogs, both sexes, repeated 0.21 mmol/kg/d and 0.70 mmol/kg/d) of the same substance?
**A.** The pathological findings was “reversible renal tubule degeneration”.

**Q.** What about the NOAEL ([4]; dogs, repeated daily IV dose for 14 days) of the same substance?
**A.** Its NOAEL is 0.07 mmol/kg/day.

**Q.** What about the pathological findings ([4]; dogs, repeated low doses 0.07 mmol/kg/d) of the same substance?
**A.** The pathological findings was “No renal abnormality”.

**Q.** What about the pathological findings ([4]; dogs, single dose 0.70 mmol/kg, no longer evident on day 15) of the same substance?
**A.** Its pathological findings is “mild bilateral tubule degeneration of proximal and distal tubules”.

**Q.** What about the “clinical signs during the dosing period” value ([4]; dogs, single- and repeated-medium and high-dose groups, disappeared after dosing completion) of the same substance?
**A.** The value was “Sporadic symptoms of emesis, retching, and salivation”.

**Q.** What about the “accumulation ratio AUC0–24h (D14)/AUC0–24h (D1) of Gd” value (from here on “accumulation ratio AUC0–24h”) ([4]; female dogs, high dose 0.70 mmol/kg/d IV) of the same substance?
**A.** The value was 1.00.

**Q.** What about the “accumulation ratio AUC0–24h” value ([4]; female dogs, low dose 0.07 mmol/kg/d IV) of the same substance?
**A.** The value was 0.91.

**Q.** And the “accumulation ratio AUC0–24h” value ([4]; female dogs, medium dose 0.21 mmol/kg/d IV)?
**A.** The value was 0.99.

**Q.** And the “accumulation ratio AUC0–24h” value ([4]; male dogs, high dose 0.70 mmol/kg/d IV)?
**A.** Its value is 1.02.

**Q.** What about the “accumulation ratio AUC0–24h” value ([4]; male dogs, low dose 0.07 mmol/kg/d IV) of the same substance?
**A.** Its value is 0.92.

**Q.** And the “accumulation ratio AUC0–24h” value ([4]; male dogs, medium dose 0.21 mmol/kg/d IV)?
**A.** The value was 1.07.
